Source: the RNAGym collection of RNA variant scans (doi:10.1126/science.aae0568)
Fewer inactive variants are shown than the library holds.

B1: tRNA (parent)
chain: GUUCCGUUGGCGUAAUGGUAACGCGUCUCCCUCCUAAGGAGAAGACUGCGGGUUCGAGUCCCGUACGGAACG

Variants of: B1
Test: yeast fitness relative to wild type (ratio to wild type); higher = fitter; tRNA-Arg(CCU), competitive growth, 37 C, YPD
Method in brief: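 Gene amplicons from the start population and from each of six end populations were read by 100-nucleotide paired-end sequencing. Those end populations came from pooled Saccharomyces cerevisiae strains carrying tRNA-Arg(CCU) gene variants at the native locus, competed in YPD at 37°C for 24 hours. Fitness relative to wild type was worked out from changes in genotype frequencies. Genotypes needed ≥ 100 starting reads, and estimates < 0.5 were set to 0.5.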

First: GUUCCGUUGGCGUAAUGGUAACGCGUCUCCCUCCUAAGGAGAAGACAGCGGGUCCGAGUCCCGUACGGAACG
Second: GUUCCGUUGGCGUAAUGGUAACGCGUCUCCCUCCUAAGGAGAAGACCCCGGGUUCGAGUCCCGUCCGGAACG
The yeast fitness of the first is higher: 0.811 for the first, 0.619 for the second.

GUUCCGUUGGCGUAAUGGUAACGCGUCUCCCUCCUAAGGAGAAGACCGCGGGUUCGAUUCCCAUUCGGAACG and GUUCCGUUGGCGUAAUGGUAACGCGUCUCCCUCCUAAGGAGAAGACCGAGAGUUAGAGUACCGUACGGAACG cannot be ordered by yeast fitness: at most 0.5 for the first, at most 0.5 for the second.

Going from GUUCCGUUGGCGUAAUGGUAACGCGUCUCCCUCCUAAGGAGAAGACCGCGGGUUCGAGUCCCGUGCGCAACG to GUUCCGUUGGCGUAAUGGUAACGCGUCUCCCUCCUAAGGAGAAGACAGCGGGAUCGAGUCCCGUACGGAACG, the yeast fitness rises from 0.546 to 0.557.

Going from GUUCCGUUGGCGUAAUGGUAACGCGUCUCCCUCCUAAGGAGAAGACAGCGGGUUCGAGUCCCGAACGGAACG to GUUCCGUUGGCGUAAUGGUAACGCGUCUCCCUCCUAAGGAGAAGACGGCGGGUUCGUGUACCGUACGGAACG, the yeast fitness falls from 0.677 to 0.555.

First: GUUCCGUUGGCGUAAUGGUAACGCGUCUCCCUCCUAAGGAGAAGACCGCGGGUUCGAGGCCCGUACGGAACG
Second: GUUCCGUUGGCGUAAUGGUAACGCGUCUCCCUCCUAAGGAGAAGACAGCGGGUUCGAGACCCGGACGGAACG
The yeast fitness of the first is higher: 0.936 for the first, at most 0.5 for the second.

First: GUUCCGUUGGCGUAAUGGUAACGCGUCUCCCUCCUAAGGAGAAGACGGCGGGUUCGAGUCCGGUACGAAACG
Second: GUUCCGUUGGCGUAAUGGUAACGCGUCUCCCUCCUAAGGAGAAGACCGCGGGUUCGAGUCCCAUACGGAACG
The yeast fitness of the first is lower: 0.525 for the first, 0.949 for the second.

Compared with GUUCCGUUGGCGUAAUGGUAACGCGUCUCCCUCCUAAGGAGAAGACCGGGGGUUCGAGUCCCGUACGGAACG, GUUCCGUUGGCGUAAUGGUAACGCGUCUCCCUCCUAAGGAGAAGACGGCGGGUUCGAGUCCCGUACGGUACG is lower in yeast fitness: 0.909 for the first, 0.764 for the second.

Going from GUUCCGUUGGCGUAAUGGUAACGCGUCUCCCUCCUAAGGAGAAGACGGCGGGUUCGAGUCCCGUACGGCACG to GUUCCGUUGGCGUAAUGGUAACGCGUCUCCCUCCUAAGGAGAAGACCGCGGGUUCGAGUCCCGCACGGAACG, the yeast fitness rises from 0.69 to 0.926.

First: GUUCCGUUGGCGUAAUGGUAACGCGUCUCCCUCCUAAGGAGAAGACGGCGGGUUCGAGUACCGUACGGAACG
Second: GUUCCGUUGGCGUAAUGGUAACGCGUCUCCCUCCUAAGGAGAAGACCGCGGGUUCGAGUCCCGUACCGAACG
The yeast fitness of the first is lower: at most 0.5 for the first, 0.886 for the second.

First: GUUCCGUUGGCGUAAUGGUAACGCGUCUCCCUCCUAAGGAGAAGACCGCGGGUUCGAGUCCCGUACUGAACG
Second: GUUCCGUUGGCGUAAUGGUAACGCGUCUCCCUCCUAAGGAGAAGACCGCGGGUUCGAGUCCCGUACGGAACG
The yeast fitness of the first is lower: 0.86 for the first, 1 for the second.

Compared with GUUCCGUUGGCGUAAUGGUAACGCGUCUCCCUCCUAAGGAGAAGACGGCGGGUUCGAGUCCCGUACGGAACG, GUUCCGUUGGCGUAAUGGUAACGCGUCUCCCUCCUAAGGAGAAGACCGCGGGUUCGAGUCCCGUACGUAACG is higher in yeast fitness: 0.633 for the first, 1.1 for the second.

Going from GUUCCGUUGGCGUAAUGGUAACGCGUCUCCCUCCUAAGGAGAAGACCGCGGGUUCGAGUCCCGUACGCAACG to GUUCCGUUGGCGUAAUGGUAACGCGUCUCCCUCCUAAGGAGAAGACCGCGGGUUCGAGUUCAGUACGGAACG, the yeast fitness falls from 0.742 to at most 0.5.

Going from GUUCCGUUGGCGUAAUGGUAACGCGUCUCCCUCCUAAGGAGAAGACCGCGGGUUCGGGUCCCGUUAGGCACG to GUUCCGUUGGCGUAAUGGUAACGCGUCUCCCUCCUAAGGAGAAGACCGCGGGUUCGAGUCCCGUACGGCACG, the yeast fitness rises from at most 0.5 to 1.07.

Compared with GUUCCGUUGGCGUAAUGGUAACGCGUCUCCCUCCUAAGGAGAAGACGGCGGGUUCGAGUCCCGUCCGGAACG, GUUCCGUUGGCGUAAUGGUAACGCGUCUCCCUCCUAAGGAGAAGACCGCGGGUUCGGGUCCUGUACGGAACG is lower in yeast fitness: 0.672 for the first, at most 0.5 for the second.

First: GUUCCGUUGGCGUAAUGGUAACGCGUCUCCCUCCUAAGGAGAAGACCGCGAGUUCGAGUCCCGUACGGAACG
Second: GUUCCGUUGGCGUAAUGGUAACGCGUCUCCCUCCUAAGGAGAAGACAGCGGGUUCGAGUCCCGUACCGAACG
The yeast fitness of the first is higher: 0.906 for the first, 0.88 for the second.

Going from GUUCCGUUGGCGUAAUGGUAACGCGUCUCCCUCCUAAGGAGAAGACCGCGGGUUCGUGUCCCGUACGGAACG to GUUCCGUUGGCGUAAUGGUAACGCGUCUCCCUCCUAAGGAGAAGACCGCGGGUUCGAGUCGCGUACGGAACG, the yeast fitness rises from 0.623 to 0.671.

Compared with GUUCCGUUGGCGUAAUGGUAACGCGUCUCCCUCCUAAGGAGAAGACCGCCGGUUCGAGUCCCGUACGGAACG, GUUCCGUUGGCGUAAUGGUAACGCGUCUCCCUCCUAAGGAGAAGACCGCGGGUUCGAGUCCCGUCCGGAACG is higher in yeast fitness: 0.633 for the first, 1.04 for the second.

GUUCCGUUGGCGUAAUGGUAACGCGUCUCCCUCCUAAGGAGAAGACGGCGGGUUCGAGUUCCGUCCGGAACG and GUUCCGUUGGCGUAAUGGUAACGCGUCUCCCUCCUAAGGAGAAGACGGAGGGUUCGAGUCCCAUACGAAACG cannot be ordered by yeast fitness: at most 0.5 for the first, at most 0.5 for the second.

Compared with GUUCCGUUGGCGUAAUGGUAACGCGUCUCCCUCCUAAGGAGAAGACCGAGGGUUCGAGUCCCGUGCGGAACG, GUUCCGUUGGCGUAAUGGUAACGCGUCUCCCUCCUAAGGAGAAGACCGCGGGUCCGAGUCCCGUACGGAACG is higher in yeast fitness: at most 0.5 for the first, 0.843 for the second.
